This is an account of results in publication PMC4958353 (Drug Design, Development and Therapy, 2016).

For data set [1] the following is noted: compared with compound 10b (90.5%); cited from earlier work.
Another data set concerns M. tuberculosis H37Rv. Put plainly: microplate Alamar Blue assay, in vitro anti-TB activity. Format: cell-based. The following applies: Mycobacterium tuberculosis. For orientation: The colour change of resazurin is a common sign of viable cells or microbes.
The next data set can be described thus: in vitro. The following applies: human.
The target of a further data set is human serum albumin (Homo sapiens, UniProt P02768). Put plainly: protein binding by reverse-phase HPLC on human serum albumin column. Format: in vitro ADME.
Data set [2] is described as follows: pKa by reverse-phase HPLC. Format: physicochemical.
Data set [3] is described as follows: human liver microsomal stability. Format: in vitro ADME. The following applies: HLM incubation. The essentials: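 Test compound incubated with human liver microsomes. The percentage of parent compound remaining was read at 15 min, 30 min, 1 h and 2 h of incubation.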
(In general: Liver microsomes are vesicles of endoplasmic reticulum, rich in cytochrome P450 enzymes.)

Structures are written as SMILES. In brackets after ≈: the same amount, converted by molar mass.

Chain of human serum albumin (P02768 25-609): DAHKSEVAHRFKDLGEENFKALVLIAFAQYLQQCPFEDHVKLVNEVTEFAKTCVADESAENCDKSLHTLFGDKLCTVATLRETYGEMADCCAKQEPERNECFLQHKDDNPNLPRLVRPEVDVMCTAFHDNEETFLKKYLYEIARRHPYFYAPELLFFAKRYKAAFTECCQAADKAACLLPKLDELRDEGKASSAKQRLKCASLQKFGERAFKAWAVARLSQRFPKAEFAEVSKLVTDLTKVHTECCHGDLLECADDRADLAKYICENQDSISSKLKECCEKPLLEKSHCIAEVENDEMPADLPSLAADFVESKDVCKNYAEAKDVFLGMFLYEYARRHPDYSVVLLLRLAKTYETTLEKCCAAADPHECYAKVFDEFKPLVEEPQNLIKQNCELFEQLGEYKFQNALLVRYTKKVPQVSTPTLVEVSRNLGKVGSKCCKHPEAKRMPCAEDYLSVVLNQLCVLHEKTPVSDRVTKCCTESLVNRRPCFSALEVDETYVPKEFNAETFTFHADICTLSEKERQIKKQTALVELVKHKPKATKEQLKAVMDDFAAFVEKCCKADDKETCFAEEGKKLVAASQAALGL

For orientation: MIC means the lowest concentration that inhibits growth of the organism. For the molecule `Oc1cc(Cl)ccc1Oc1ccc(Cl)cc1Cl` [Triclosan, reference compound], in data set [1], the plasma protein binding result is “even higher than compound 10b”. Moreover, it took 12.5 µg/mL (≈ 43.2 µM) to inhibit growth in the data set on M. tuberculosis H37Rv (MIC). The same molecule gave a CC50 in the data set “in vitro” above 300 µg/mL.

As a reminder, the fraction unbound is the share of the substance not bound to proteins or other matrix. Read a low fraction unbound as extensive binding. As usually defined, the pKa is the negative logarithm of the acid dissociation constant. Low readings indicate a group that gives up its proton readily, high ones a group that holds its proton tightly. On human serum albumin, `Cc1ccc(C(CC(=O)c2ccc(Oc3ccccc3)c(O)c2)C(N)=O)cc1` (centres unmarked) [Compound 10b, 4-(3-Hydroxy-4-phenoxyphenyl)-4-oxo-2-p-tolylbutanamide] showed a fraction unbound of 0.095. The pKa in data set [2] worked out at 7.59. In addition, the Percentage remaining in data set [3] (15 minutes) came to 70.18%; in data set [3] (30 minutes) it was 57.49%; in data set [3] (1 hour), 50.68%; in data set [3] (2 hours) it was 40.35%. Besides, in the data set with M. tuberculosis H37Rv, the MIC came out at 12.5 µg/mL (≈ 33.3 µM). This molecule came in with a CC50 in “in vitro” above 300 µg/mL.

On to `COc1ccc(C(CC(=O)c2ccc(Oc3ccccc3)c(O)c2)C(N)=O)cc1` (centres unmarked) [Compound 10c, 4-(3-Hydroxy-4-phenoxyphenyl)-2-(4-methoxyphenyl)-4-oxobutanamide], for which inhibition of growth against M. tuberculosis H37Rv (MIC) required 25 µg/mL (≈ 63.9 µM). The CC50 in the data set “in vitro” is 261 µg/mL (≈ 666 µM).

In the case of `NC(=O)C(CC(=O)c1ccc(Oc2ccccc2)c(O)c1)c1ccccc1` (centres unmarked) [Compound 10a, 4-(3-Hydroxy-4-phenoxyphenyl)-4-oxo-2-phenylbutanamide], in the data set on M. tuberculosis H37Rv, the MIC came out at 20 µg/mL (≈ 55.3 µM). Moreover, in “in vitro”, the CC50 was above 300 µg/mL.

In turn, `Cc1ccc(C(CC(=O)c2cccc(Oc3ccccc3)c2)C(N)=O)cc1` (centres unmarked) [Compound 5b, 4-Oxo-4-(3-phenoxyphenyl)-2-p-tolylbutanamide] registered an MIC in the data set on M. tuberculosis H37Rv above 100 µg/mL. In the data set “in vitro”, the CC50 was above 300 µg/mL.

Molecule `NNC(=O)c1ccncc1` [Isoniazid, reference compound] gave a minimum inhibitory concentration (MIC) in the data set on M. tuberculosis H37Rv of 0.125 µg/mL (≈ 0.911 µM).

`NC(=O)C(CC(=O)c1cccc(Oc2ccccc2)c1)c1ccccc1` (centres unmarked) [Compound 5a, 4-Oxo-4-(3-phenoxyphenyl)-2-phenylbutanamide] displayed an MIC with M. tuberculosis H37Rv above 100 µg/mL. For the same molecule, the CC50 in the data set “in vitro” is above 300 µg/mL.
